Laboratory results reported in ChEMBL document CHEMBL3399948, “Discovery of 7-azaindole derivatives as potent Orai inhibitors showing efficacy in a preclinical model of asthma” (Bioorg Med Chem Lett, 2015).

Columns and labels:
[1] = Inhibition of Orai-mediated calcium entry in human Jurkat E6-1 cells after 1 hr by FLIPR assay; assay type: cell-based
[2] = Inhibition of Orai channel in phytohemagglutinin-stimulated human Jurkat E6-1 cells assessed as NFAT-induced transcription measured as IL-2 level after 20 hrs by ELISA; assay type: cell-based
[3] = Lipophilicity, log D of the compound at pH 7.4; assay type: physicochemical; settings: buffer
[4] = Oral bioavailability in Wistar rat at 10 mg/kg; assay type: ADME, organism-based; settings: in vivo
[5] = Terminal half life in Wistar rat at 1 mg/kg, iv; assay type: ADME, organism-based; parameters: dose 1 mg/kg, route intravenous; settings: in vivo, read-out: beta t1/2 (converted)
LAD2 = test: Inhibition of degranulation in human LAD2 cells assessed as inhibition of IgE-induced beta-hexosaminidase release preincubated for 30 mins by p-nitrophenyl-N-acetyl-D-glucosamide-based spectrophotometric assay; assay type: functional, cell-based
Summary of the method: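 Human LAD2 mast cells sensitized overnight with 100 ng/mL biotin-IgE in SCF-containing medium. Supernatant β-hexosaminidase measured with p-nitrophenyl-N-acetyl-glucosamide (pH 4.5, 90 min, 37 °C), stopped with glycine pH 10, absorbance read at 405 nm.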

[6] = Drug metabolism in rat liver microsomes at 5 uM after 30 mins in presence of NADPH; assay type: ADME; settings: read-out: Drug metabolism
Summary of the method: (§1)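 Rat or human hepatic microsomes (1 mg/mL protein) incubated with 5 µM compound plus NADPH for 30 min at 37 °C; result given as percent metabolized.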

[7] = Drug metabolism in human liver microsomes at 5 uM after 30 mins in presence of NADPH; assay type: ADME; settings: read-out: Drug metabolism; summary of the method: as §1
[8] = Cmax in Wistar rat at 10 mg/kg, po; assay type: ADME, organism-based; parameters: dose 10 mg/kg, route oral; settings: in vivo
CHO = test: Cytotoxicity against CHO cells; assay type: cell-based; settings: Cricetulus griseus
[9] = biological target: Calcium release-activated calcium channel protein 1 (Homo sapiens, UniProt Q96D31); test: Inhibition of human Orai1/STIM1 expressed in HEK293 cells assessed as inhibition of channel-mediated calcium current by electrophysiology assay in presence of 10 mM EGTA; assay type: cell-based
Summary of the method: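 Automated whole-cell patch clamp on HEK293 cells stably expressing human STIM1/Orai1. I_CRAC activated by passive store depletion with 10 mM EGTA in the internal solution. Holding potential 0 mV; 100 ms voltage ramps applied every 3 s. IC50 from normalized inhibition, at least 3 cells per concentration; values are mean ± SD of two or more determinations.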

Blood = test: Inhibition of IL2 secretion in rat whole blood after 24 hrs by Rat IL-2 DuoSet assay; assay type: functional, tissue-based
Summary of the method: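 Rat whole blood diluted 1:4 in RPMI and stimulated with concanavalin A (62.5 µg/mL) in the presence of increasing compound concentrations for 24 h. Supernatant IL-2 quantified by rat IL-2 ELISA against a standard curve; IC50 derived.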

[10] = AUC (0 to 24 hrs) in Wistar rat at 1 mg/kg, iv; assay type: ADME, organism-based; parameters: time < 24 hr, dose 1 mg/kg, route intravenous; settings: plasma
[11] = Clearance in Wistar rat at 1 mg/kg, iv; assay type: ADME, organism-based; parameters: dose 1 mg/kg, route intravenous; settings: in vivo
[12] = Passive permeability of the compound at 20 uM by PAMPA; assay type: ADME; settings: read-out: permeability
[13] = AUC (0 to 24 hrs) in Wistar rat at 10 mg/kg, po; assay type: ADME, organism-based; parameters: time < 24 hr, dose 10 mg/kg, route oral; settings: plasma
[14] = Solubility of the compound in water; assay type: physicochemical
[15] = Volume of distribution at steady state in Wistar rat at 1 mg/kg, iv; assay type: ADME, organism-based; parameters: dose 1 mg/kg, route intravenous; settings: in vivo, read-out: Vdss
[16] = Plasma protein binding in Wistar rat; assay type: ADME, cell-free; settings: read-out: PPB
Rattus norvegicus [17] = test: Antiinflammatory activity against ovalbumin-induced model of allergic inflammation in brown Norway rat assessed as inhibition of eosinophil infiltration in bronchoalveolar lavage fluid at 1 mg/kg, po bid 1 hr before and 6.5 hrs post ovalbumin challenge measured 24 hrs post challenge relative to vehicle-treated control; assay type: functional; settings: Lung
Rattus norvegicus [18] = test: Antiinflammatory activity against ovalbumin-induced model of allergic inflammation in brown Norway rat assessed as inhibition of eosinophil infiltration in bronchoalveolar lavage fluid at 30 mg/kg, po bid 1 hr before and 6.5 hrs post ovalbumin challenge measured 24 hrs post challenge relative to vehicle-treated control; assay type: functional; settings: Lung
Summary of the method: (§2)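 Brown Norway rats (200-250 g) sensitized i.p. with OVA/Alum on days 0, 14 and 21, then challenged with OVA aerosol on day 28. Oral dosing at 3, 10 or 30 mg/kg bid, 1 h before and 6.5 h after challenge. Vehicle: TPGS 11.7%, PEG-400 40%, propylene glycol 15%, water 33.3%. Eight rats per group. BALF eosinophils counted 24 h post-challenge; inhibition expressed versus vehicle. Dexamethasone served as positive control. Plasma levels measured by UPLC-MS.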

Rattus norvegicus [19] = test: Antiinflammatory activity against po dosed ovalbumin-induced model of allergic inflammation in brown Norway rat assessed as inhibition of eosinophil infiltration in bronchoalveolar lavage fluid at plasma level >3-fold above IC50 for rat IL-2 inhibition compound administered bid 1 hr before and 6.5 hrs post ovalbumin challenge measured 24 hrs post challenge relative to vehicle-treated control; assay type: functional; summary of the method: as §2
Rattus norvegicus [20] = test: Antiinflammatory activity against ovalbumin-induced model of allergic inflammation in brown Norway rat assessed as inhibition of eosinophil infiltration in bronchoalveolar lavage fluid at 10 mg/kg, po bid 1 hr before and 6.5 hrs post ovalbumin challenge measured 24 hrs post challenge relative to vehicle-treated control; assay type: functional; settings: Lung; summary of the method: as §2
Rattus norvegicus [21] = test: Antiinflammatory activity against ovalbumin-induced model of allergic inflammation in brown Norway rat assessed as inhibition of eosinophil infiltration in bronchoalveolar lavage fluid at 3 mg/kg, po bid 1 hr before and 6.5 hrs post ovalbumin challenge measured 24 hrs post challenge relative to vehicle-treated control; assay type: functional; settings: Lung; summary of the method: as §2
Rattus norvegicus [22] = test: Antiinflammatory activity against ovalbumin-induced model of allergic inflammation in brown Norway rat assessed as inhibition of eosinophil infiltration in bronchoalveolar lavage fluid compound administered orally bid 1 hr before and 6.5 hrs post ovalbumin challenge measured 24 hrs post challenge relative to vehicle-treated control; assay type: functional, organism-based; settings: Lung; summary of the method: as §2

Calcium release-activated calcium channel protein 1, sequence (Q96D31 whole entry): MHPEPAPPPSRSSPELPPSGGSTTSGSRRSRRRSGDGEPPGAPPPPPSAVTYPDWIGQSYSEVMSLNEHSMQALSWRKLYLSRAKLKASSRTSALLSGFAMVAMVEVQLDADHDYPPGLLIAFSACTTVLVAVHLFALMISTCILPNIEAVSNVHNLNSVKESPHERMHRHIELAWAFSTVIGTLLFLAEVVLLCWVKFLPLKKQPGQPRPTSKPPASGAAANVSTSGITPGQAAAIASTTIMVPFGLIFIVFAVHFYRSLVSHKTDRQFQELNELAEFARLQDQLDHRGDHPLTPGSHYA

## Cn1nc(C(F)(F)F)cc1-c1cnc2[nH]c(C3CCOCC3)cc2c1
[1]
  IC50: > 10000 nM

## Cc1cc(S(=O)(=O)N(C)C)ccc1-c1cnc2[nH]c(-c3c(F)cccc3Cl)cc2c1
[2]
  IC50: 119 nM
[1]
  IC50: 550 nM

## CNCc1ccc(-c2cnc3[nH]c(-c4c(F)cccc4Cl)cc3c2)c(C)c1
[1]
  IC50: 10000 nM

## Cc1cc(S(C)(=O)=O)ccc1-c1cnc2[nH]c(-c3c(F)cccc3Cl)cc2c1
[2]
  IC50: 290 nM
[1]
  IC50: 280 nM

## Cn1nc(C(F)(F)F)cc1-c1cnc2[nH]c(Cc3ccccc3)cc2c1
[2]
  IC50: 3000 nM
[1]
  IC50: 1400 nM

## Cc1nnsc1C(=O)Nc1ccc(-n2nc(C(F)(F)F)cc2C(F)(F)F)cc1
[3]
  logD: 4.4
[2]
  IC50: 10 nM
[1]
  IC50: 75 nM

## Cc1cc(S(=O)(=O)N2CCOCC2)ccc1-c1cnc2[nH]c(-c3c(F)cccc3Cl)cc2c1
[1]
  IC50: 10000 nM

## COc1cc(C)c(-c2cnc3[nH]c(-c4c(F)cccc4Cl)cc3c2)cn1
[4]
  bioavailability: 37%
[5]
  half-life: 2.1 h
LAD2
  IC50: 443 nM
[6]
  metabolised at 0.5 h, 5 µM: 10%
[2]
  IC50: 40 nM
[7]
  metabolised at 0.5 h, 5 µM: 15%
[8]
  Cmax: 153 ng/mL
CHO
  IC50: > 100000 nM
[9]
  IC50: 104 nM
Blood
  IC50: 1300 nM
[10]
  AUC(0-t) at 24 h: 596 ng·h/mL
[11]
  clearance: 24 mL/min/kg
[12]
  Papp at 20 µM: 0.1 ×10⁻⁶ cm/s
[1]
  IC50: 71 nM
[13]
  AUC(0-t) at 24 h: 2180 ng·h/mL
[14]
  solubility: < 5 µg/mL
[15]
  Vd: 4.2 L/kg

## CNS(=O)(=O)c1ccc(-c2cnc3[nH]c(-c4c(F)cccc4Cl)cc3c2)c(C)c1
[2]
  IC50: 180 nM
[1]
  IC50: 155 nM

## Cc1nc2cc(-c3cnc4[nH]c(-c5c(F)cccc5Cl)cc4c3)c(Cl)cc2o1
[2]
  IC50: 117 nM
[1]
  IC50: 88 nM
[14]
  solubility: < 1 µg/mL

## Cn1nc(C(F)(F)F)cc1-c1cnc2[nH]c(C3CCCCC3)cc2c1
[2]
  IC50: 183 nM
[1]
  IC50: 310 nM

## Cc1cc(=O)n(C)cc1-c1cnc2[nH]c(-c3c(F)cccc3Cl)cc2c1
[1]
  IC50: > 10000 nM

## Cc1cc(OC(F)F)ncc1-c1cnc2[nH]c(-c3c(F)cccc3Cl)cc2c1
[2]
  IC50: 150 nM
[1]
  IC50: 64 nM

## Cn1nc(C(F)(F)F)cc1-c1cnc2[nH]c(C3CCCC3)cc2c1
[2]
  IC50: 270 nM
[1]
  IC50: 260 nM

## Cn1nc(C(F)(F)F)cc1-c1cnc2[nH]c(-c3c(F)cccc3Cl)cc2c1
LAD2
  IC50: 372 nM
[6]
  metabolised at 0.5 h, 5 µM: < 5%
[16]
  fraction unbound: < 0.001
[2]
  IC50: 23 nM
[7]
  metabolised at 0.5 h, 5 µM: < 5%
CHO
  IC50: > 100000 nM
[9]
  IC50: < 100 nM
Blood
  IC50: 500 nM
[12]
  Papp at 20 µM: < 0.05 ×10⁻⁶ cm/s
[1]
  IC50: 66 nM
[14]
  solubility: < 5 µg/mL

## Cn1nc(C(F)(F)F)cc1-c1cnc2[nH]c(-c3ccccc3Cl)cc2c1
[2]
  IC50: 260 nM
[1]
  IC50: 160 nM

## Cc1cc(C(F)(F)F)ncc1-c1cnc2[nH]c(-c3c(F)cccc3Cl)cc2c1
[2]
  IC50: 120 nM
[1]
  IC50: 129 nM

## COc1ncc(-c2cnc3[nH]c(-c4c(F)cccc4Cl)cc3c2)c(C)n1
[1]
  IC50: 10000 nM

## C[C@@H]1C[C@H]2[C@@H]3CCC4=CC(=O)C=C[C@]4(C)[C@@]3(F)[C@@H](O)C[C@]2(C)[C@@]1(O)C(=O)CO [DEXAMETHASONE]
Rattus norvegicus [17]
  inhibition in vivo at 1 mg/kg: 100%

## Cc1cc(=O)[nH]cc1-c1cnc2[nH]c(-c3c(F)cccc3Cl)cc2c1
[1]
  IC50: > 10000 nM

## COc1cc(OC)c(-c2cnc3[nH]c(-c4c(F)cccc4Cl)cc3c2)cn1
[4]
  bioavailability: 62%
Rattus norvegicus [18]
  inhibition in vivo at 30 mg/kg: 75%
[5]
  half-life: 8 h
LAD2
  IC50: 630 nM
[6]
  metabolised at 0.5 h, 5 µM: 10%
Rattus norvegicus [19]
  inhibition (INH): 70%
Rattus norvegicus [20]
  inhibition in vivo at 10 mg/kg: 68%
Rattus norvegicus [21]
  inhibition in vivo at 3 mg/kg: 9%
[2]
  IC50: 68 nM
[7]
  metabolised at 0.5 h, 5 µM: < 5%
[8]
  Cmax: 807 ng/mL
CHO
  IC50: > 100000 nM
[9]
  IC50: 440 nM
Rattus norvegicus [22]
  inhibition: Dose-dependent effect
Blood
  IC50: 740 nM
[10]
  AUC(0-t) at 24 h: 1820 ng·h/mL
[11]
  clearance: 8 mL/min/kg
[12]
  Papp at 20 µM: 0.66 ×10⁻⁶ cm/s
[1]
  IC50: 150 nM
[13]
  AUC(0-t) at 24 h: 11200 ng·h/mL
[14]
  solubility: < 5 µg/mL
[15]
  Vd: 5 L/kg

## Cn1nc(C(F)(F)F)cc1-c1cnc2[nH]c(-c3c(F)cccc3F)cc2c1
[2]
  IC50: 73 nM
[1]
  IC50: 140 nM

## Fc1cccc(Cl)c1-c1cc2cc(-c3cc4c(cc3Cl)OC(F)(F)O4)cnc2[nH]1
[2]
  IC50: 56 nM
[1]
  IC50: 120 nM
[14]
  solubility: < 1 µg/mL

## COc1ccc(OC)c(-c2ccc(NC(=O)c3ccncc3F)cc2)c1
[3]
  logD: 3.5
[2]
  IC50: 10 nM
[1]
  IC50: 82 nM
